Assay results from ChEMBL document CHEMBL1134269, “Structure-affinity relationships of a unique nicotinic ligand: N(1)-dimethyl-N(4)-phenylpiperazinium iodide (DMPP)” (J Med Chem, 2001).
pKi: −log10 of the molar value.

Experiments:
[1] = target: Neuronal acetylcholine receptor; alpha4/beta2 (Rattus norvegicus, UniProt P09483+P12390); test: Binding affinity against nicotinic receptors from rat brain using [3H]cytisine as radioligand
How it was run: (§1)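 Rat brain homogenate membranes (15 mg wet tissue) in 50 mmol Tris-HCl, pH 7.4 at 2 °C, with NaCl, KCl, MgCl₂ and CaCl₂. Incubated 75 min at 2 °C with 2 nmol [³H]-cytisine. Separated by GF/C filtration. Nonspecific binding defined with […] (–)-nicotine bitartrate. Ki calculated by Cheng-Prusoff using Kd 1.5 nmol.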

Mus musculus [2] = test: Minimal analgesic dose of compound injected intracerebroventricularly; type: functional
How it was run: (§2)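 Mouse hot-plate test with compounds given icv. Minimum analgesic dose recorded; efficacy expressed relative to 5 μg morphine icv. Nicotinic origin of analgesia tested by reversal with mecamylamine 2 mg/kg i.p.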

Mus musculus [3] = test: Effect(%) respect to that of 5 ug/kg of morphine injected intracerebroventricularly; type: functional; how it was run: as §2
[4] = Compound was evaluated for pKi; how it was run: as §1
[5] = target: Neuronal acetylcholine receptor subunit alpha-7 (Rattus norvegicus, UniProt Q05941); test: compound was evaluated for pKi
Sequence of Neuronal acetylcholine receptor subunit alpha-7 (Q05941 whole entry): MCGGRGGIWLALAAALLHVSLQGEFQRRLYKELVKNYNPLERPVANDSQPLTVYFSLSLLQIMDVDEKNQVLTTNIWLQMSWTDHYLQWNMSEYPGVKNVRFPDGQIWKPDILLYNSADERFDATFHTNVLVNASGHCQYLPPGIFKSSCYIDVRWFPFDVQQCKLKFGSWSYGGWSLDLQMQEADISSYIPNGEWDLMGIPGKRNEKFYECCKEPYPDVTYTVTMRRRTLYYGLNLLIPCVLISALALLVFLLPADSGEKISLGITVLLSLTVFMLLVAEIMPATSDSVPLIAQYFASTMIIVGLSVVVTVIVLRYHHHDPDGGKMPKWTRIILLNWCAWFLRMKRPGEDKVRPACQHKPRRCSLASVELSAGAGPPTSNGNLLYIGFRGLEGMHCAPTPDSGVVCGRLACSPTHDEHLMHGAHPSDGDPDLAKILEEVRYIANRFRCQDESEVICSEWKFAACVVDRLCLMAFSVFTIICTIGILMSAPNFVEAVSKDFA

Sequence of Neuronal acetylcholine receptor; alpha4/beta2 (P09483 whole entry): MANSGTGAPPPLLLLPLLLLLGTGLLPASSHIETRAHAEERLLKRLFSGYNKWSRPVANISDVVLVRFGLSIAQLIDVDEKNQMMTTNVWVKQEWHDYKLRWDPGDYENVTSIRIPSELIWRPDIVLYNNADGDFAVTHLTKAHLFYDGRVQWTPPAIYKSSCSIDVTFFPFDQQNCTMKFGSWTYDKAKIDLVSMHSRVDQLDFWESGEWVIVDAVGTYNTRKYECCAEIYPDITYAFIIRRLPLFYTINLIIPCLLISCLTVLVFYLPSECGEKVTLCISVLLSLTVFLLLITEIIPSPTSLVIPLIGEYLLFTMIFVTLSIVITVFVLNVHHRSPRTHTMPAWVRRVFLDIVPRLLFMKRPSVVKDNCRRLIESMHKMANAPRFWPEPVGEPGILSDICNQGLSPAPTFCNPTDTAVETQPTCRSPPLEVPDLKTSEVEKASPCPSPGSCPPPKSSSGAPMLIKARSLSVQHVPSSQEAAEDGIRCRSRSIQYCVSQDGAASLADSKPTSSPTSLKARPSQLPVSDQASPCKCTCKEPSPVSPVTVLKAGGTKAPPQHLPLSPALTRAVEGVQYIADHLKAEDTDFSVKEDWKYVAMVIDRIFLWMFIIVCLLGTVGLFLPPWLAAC
Sequence of Neuronal acetylcholine receptor; alpha4/beta2 (P12390 whole entry): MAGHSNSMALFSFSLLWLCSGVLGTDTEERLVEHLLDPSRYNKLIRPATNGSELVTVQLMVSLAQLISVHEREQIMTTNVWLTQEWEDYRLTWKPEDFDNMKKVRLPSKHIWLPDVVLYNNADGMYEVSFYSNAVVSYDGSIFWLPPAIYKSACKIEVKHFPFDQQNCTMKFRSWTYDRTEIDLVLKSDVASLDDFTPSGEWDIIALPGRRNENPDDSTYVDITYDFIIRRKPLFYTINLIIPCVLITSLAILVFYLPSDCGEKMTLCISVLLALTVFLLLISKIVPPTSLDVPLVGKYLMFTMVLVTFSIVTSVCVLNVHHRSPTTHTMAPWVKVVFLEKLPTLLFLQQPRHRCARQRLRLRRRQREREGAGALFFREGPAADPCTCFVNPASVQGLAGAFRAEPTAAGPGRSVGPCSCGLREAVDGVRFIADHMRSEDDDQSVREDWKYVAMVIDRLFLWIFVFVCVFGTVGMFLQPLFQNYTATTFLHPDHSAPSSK

With O=C(O)C(=O)O.c1cncc(N2CCNCC2)c1 as the compound, how does the pKi [1] read?
Its pKi is 7.05.

And the M.A.D (Mus musculus [2])?
Its M.A.D is 50 µg/kg.

What about the Efficacy (Mus musculus [3]) of the same compound?
The Efficacy was 51.1%.

And the “Log Ki” value [4]?
The value was -7.05.

What does the source list for CN1CCN(c2cccc(F)c2)CC1.O=C(O)C(=O)O?
pKi [1]: 5.19; Log Ki [4]: -5.19

With CC(=O)c1ccc(N2CCNCC2)cc1 as the compound, how does the pKi [1] read?
Its pKi is < 5.00.

With CC(=O)Nc1cccc(N2CCN(C)CC2)c1 as the compound, how does the pKi [1] read?
The pKi was < 5.00.

With Cc1cccc(N2CCN(C)CC2)c1 as the compound, how does the pKi [1] read?
The pKi was < 5.00.

With O=[N+]([O-])c1cccc(N2CCNCC2)c1 as the compound, how does the pKi [1] read?
Its pKi is < 5.00.

With Fc1cccc(N2CCNCC2)c1 as the compound, how does the pKi [1] read?
Its pKi is < 5.00.

With CN1CCN(c2cccc(C#N)c2)CC1 as the compound, how does the pKi [1] read?
Its pKi is < 5.00.

With CN1CCN(c2ccc(O)cc2)CC1 as the compound, how does the pKi [1] read?
Its pKi is < 5.00.

With CN1CCN(c2cccc(O)c2)CC1 as the compound, how does the pKi [1] read?
Its pKi is < 5.00.

With c1cc2c(cc1N1CCNCC1)OCO2 as the compound, how does the pKi [1] read?
Its pKi is < 5.00.

With FC(F)(F)c1cccc(N2CCNCC2)c1 as the compound, how does the pKi [1] read?
Its pKi is < 5.00.

With C[N+]1(C)CCN(c2ccc3c(c2)OCO3)CC1.[I-] as the compound, how does the pKi [1] read?
Its pKi is 6.17.

And the “Log Ki” value [4]?
The value was -6.17.

With CN1CCN(c2cccc(N)c2)CC1 as the compound, how does the pKi [1] read?
Its pKi is 6.74.

What about the “Log Ki” value [4] of the same compound?
Its value is -6.74.

With Cc1ccccc1N1CCN(C)CC1 as the compound, how does the pKi [1] read?
Its pKi is < 5.00.

With CN1CCN(C2=CC(=O)CC2)CC1 as the compound, how does the pKi [1] read?
Its pKi is < 5.00.

With CN1CCN(C2=CC(=O)CCC2)CC1 as the compound, how does the pKi [1] read?
Its pKi is < 5.00.

With CC(=O)c1ccc(N2CCN(C)CC2)cc1 as the compound, how does the pKi [1] read?
Its pKi is < 5.00.

With CN1CCN(c2cccc(C(F)(F)F)c2)CC1 as the compound, how does the pKi [1] read?
The pKi was < 5.00.

With CN1CCN(c2ccc3c(c2)OCO3)CC1 as the compound, how does the pKi [1] read?
The pKi was < 5.00.

With CN1CC=C(c2ccccc2)CC1 as the compound, how does the pKi [1] read?
Its pKi is < 5.00.

With CN1CCN(c2cccnn2)CC1.O=C(O)C(=O)O as the compound, how does the pKi [1] read?
Its pKi is 6.41.

What about the “Log Ki” value [4] of the same compound?
Its value is -6.41.

With c1cc(N2CCNCC2)ccn1 as the compound, how does the pKi [1] read?
Its pKi is < 5.00.

With Fc1ccc(N2CCNCC2)cc1 as the compound, how does the pKi [1] read?
Its pKi is < 5.00.

With CN1CCN(c2ccc([N+](=O)[O-])cc2)CC1 as the compound, how does the pKi [1] read?
The pKi was < 5.00.

With CN1CCN(c2ccc(F)cc2)CC1 as the compound, how does the pKi [1] read?
Its pKi is < 5.00.

With CC(=O)Oc1cccc(N2CCN(C)CC2)c1 as the compound, how does the pKi [1] read?
The pKi was 6.10.

What about the pKi [5] of the same compound?
The pKi was 6.10.

With CN1CCN(c2ccc(N)cc2)CC1 as the compound, how does the pKi [1] read?
Its pKi is < 5.00.

With CN1CCN(c2cccc(Cl)c2)CC1 as the compound, how does the pKi [1] read?
The pKi was < 5.00.

With CN1CCC(c2ccccc2)CC1 as the compound, how does the pKi [1] read?
The pKi was < 5.00.

Which M.A.D (Mus musculus [2]) does the source give for CN1CC=C(c2cccnc2)CC1.Cl here?
Its M.A.D is 1 µg/kg.

What about the Efficacy (Mus musculus [3]) of the same compound?
The Efficacy was 36.5%.
